Screening data deposited in PubChem by several laboratories.
EBI2 block – EBI2 (human) antagonism. P32249. EBI2 beta-arrestin recruitment, luminescence, 7a,25-OHC stimulated. inhibition, % at 5 µM. 0.81% of 360,000 active. AID 651636; in the data active means inhibition above about 38%;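 further: enzyme fragment complementation signal reports receptor beta-arrestin coupling in cells; 0% = agonist plus DMSO wells and 100% = wells without agonist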
MC4R barr agon – agonists of human melanocortin 4 receptor (MC4R) beta-arrestin | P32245 | 0.98% of 360,000 active | activation, % at 8.9 µM | U2OS MC4R beta-arrestin complementation, luminescence; percent of melanotan II response, DMSO zero | AID 540308;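 active means activation above a per-plate cutoff, the mean activation of sample wells on that plate plus 3 SD, cut at about 8% in these data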
Target sequence (P32245 whole entry, looked up): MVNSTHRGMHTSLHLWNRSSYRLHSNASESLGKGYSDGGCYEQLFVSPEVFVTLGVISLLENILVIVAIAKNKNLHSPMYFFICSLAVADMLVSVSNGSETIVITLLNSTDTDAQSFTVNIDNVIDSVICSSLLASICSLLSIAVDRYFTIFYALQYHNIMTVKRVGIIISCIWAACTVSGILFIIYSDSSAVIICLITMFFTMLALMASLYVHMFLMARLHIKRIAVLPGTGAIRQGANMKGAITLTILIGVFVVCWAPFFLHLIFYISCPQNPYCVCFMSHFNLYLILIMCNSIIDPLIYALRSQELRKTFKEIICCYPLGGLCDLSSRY
HTR2A ag – agonists of mouse serotonin 5-HT2A receptor (HTR2A) | 0.66% of 360,000 active | P35363 | CHO-K1 mHTR2A beta-arrestin complementation, luminescence; percent of 30 µM serotonin response | AID 624169 | activation, % at 7.6 µM;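 active means activation above a run cutoff, the mean activation of all tested compounds plus 3 SD, cut at about 14% in these data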;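 further: 0% = plate median of compound wells and 100% = 30 µM serotonin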
MC4R antagonist – antagonists of human melanocortin 4 receptor (MC4R); P32245; inhibition, % at 6.5 µM; 0.48% of 360,000 active; MC4R-expressing cells, MTII-stimulated cAMP, LANCE TR-FRET;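 active means inhibition above its plate's cutoff, the mean of tested wells on that plate plus 3 SD, cut at about 29% in these data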;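 further: 0% = Melanotan II alone and 100% = Melanotan II plus saturating MCL0020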
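Material – human MC4R-expressing U2OS cells · Repeats – no replicates · Detection – TR-FRET with Eu-cAMP and labeled anti-cAMP, 671 nm · Times – compound 30 min, challenge 1 h, detection 1 h · Compound – single nominal compound dose of 6.5 µM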
Starred values were filed as active, the others as inactive; . = no result given. Most compounds without a hit are left out; they make up all but 2.8% or so of the library.

SMILES	EBI2 block	MC4R barr agon	HTR2A ag	MC4R antagonist
Cc1nn(Cc2ccc(F)cc2)c(C)c1NC(=O)c1cnn2c1NC(c1cccs1)CC2C(F)(F)F (stereo not given)	37*	1	4	12
COC1=CC(=O)OC(c2cccc(C#N)c2)C1 (stereo not given)	-17	.	-3	.
Cc1cc(S(=O)(=O)Nc2ccc3ccccc3c2)c(C)s1	-13	8.8*	-5	-6
O=C1CC(=O)NC(SCC(=O)Nc2ccccc2[N+](=O)[O-])=N1	2	0	-4	20
Cc1ccc(Nc2nc(N)nc(CN3CCCCCC3)n2)c(C)c1	-2	0	-4	6
CCOC(=O)C1=C(c2ccccc2)NC(=O)NC1c1ccc(O)c(Cl)c1 (stereo not given)	-9	52*	5	9
Cc1ccc(F)c(S(=O)(=O)NC(=O)C2(C)CCN2C(=O)c2cccc3ccccc23)c1 (stereo not given)	-4	0	-5	0
N#CCC(=O)N/N=C/c1cn(Cc2ccc(Cl)c(Cl)c2)c2ccccc12	6	20*	0	-8
COc1ccc(CNC(=O)/C=C/c2cc3c(cc2Br)OCO3)cc1	-13	8.5*	-2	-5
O=C(COc1ccc2ccccc2c1)Nc1cccnc1Cl	13	8.3*	5	13
Clc1cc(Br)ccc1OCCCNCc1ccccc1	-11	8.8*	-5	3
CCCN(Cc1ccccc1)C(=S)Nc1ccc(OCC)cc1	29	-1	1	1
CCc1ccc([C@@H]2C[C@H]3[C@@H](CN2S(=O)(=O)c2ccc(C)cc2)C(=O)C[C@@H](c2ccccc2F)N3S(=O)(=O)c2ccc(C)cc2)cc1	10	-1	2	0
c1ccc(Oc2ccccn2)cc1	0	0	10	4
O=C(Cn1nc(-c2ccccc2)c2ccccc2c1=O)Nc1ccc(F)cc1	1	1	-5	-1
Cc1cc(C(=O)OCC(=O)Nc2nc(-c3ccccc3)cs2)c(C)o1	8	8.5*	1	13
CC(C)(C)C1CCc2onc(C(=O)Nc3ccc(F)cc3F)c2C1 (stereo not given)	19	8.3*	0	2
CC1=NN(c2ccccc2)C(=O)/C1=C/C=C/c1ccc(N(C)C)cc1	56*	-3	-2	14
O=C1C=CC2(O[C@H](c3ccccc3)[C@@H](c3ccccc3)O2)[C@H](Sc2ccccc2O)C1	72*	-3	-1	28
O=C(N/N=C/c1cc([N+](=O)[O-])ccc1O)C1CCCCC1	76*	-2	-8	-2
CN(Cc1c(C(=O)N/N=C/c2ccccc2O)nnn1-c1nonc1N)C1CCCCC1	2	5	-1	3
CS(=O)(=O)c1ccc(C(=O)OCc2nnc(-c3ccccc3)o2)cc1[N+](=O)[O-]	56*	-1	-3	-11
CCOC(=O)CC(NC(=O)Cn1nnc(-c2ccccc2Cl)n1)c1ccc(OC)cc1 (stereo not given)	-3	-2	-2	-2
C=CCSc1nc2ccccc2n1C(=O)/C=C/c1cc(OC)c(OC)c(OC)c1	56*	-2	-2	8
CCOC(=O)C1=C(O)/C(=C/c2ccc(OCC(=O)O)c(OCC)c2)SC1=Nc1ccc(OC)cc1	-6	-2	2	-5
SMILES	EBI2 block	MC4R barr agon	HTR2A ag	MC4R antagonist
CCN1/C(=C/c2ccc3cc(C)ccc3[n+]2CC)Sc2ccc3sccc3c21	3	14*	8	-6
N=C1/C(=C/c2cccn2Cc2ccc(Cl)cc2)C(=O)N=C2SC=CN12	13	9.4*	-1	-10
O=C(Nc1ccccc1C(F)(F)F)C1CCN(C(=O)c2cccs2)CC1	1	1	9	-1
O=C(COC(=O)/C=C/c1ccccc1[N+](=O)[O-])Nc1ccc(OCc2ccccc2)cc1	-4	9.2*	2	-5
COc1ccc(C(=O)CCC(=O)N2CCN(c3cccc(Cl)c3)CC2)cc1	5	-1	-1	-2
CCOc1ccccc1C(=O)NCC(=O)NCC(C)(C)N1CCOCC1	-7	-2	3	-7
Cc1cc(C)c(S(=O)(=O)NC2CC3CCC2C3)c(C)c1 (stereo not given)	13	8.5*	2	19
Cc1cc(Cl)n2nc(C)c(-c3ccc(Cl)cc3)c2n1	-1	-4	-2	27
CCCCN(CC)C(=O)CSc1nc2ccccc2c(=O)n1CC1COc2ccccc2O1 (stereo not given)	11	-1	-3	6
O=c1[nH]nc(Cc2ccc(-c3ccccc3Cl)o2)c2ccccc12	7	8.9*	-2	-2
O=C(NCCc1c[nH]c2ccccc12)C1CCN(S(=O)(=O)c2ccc(F)cc2)CC1	33	0	4	14
N#C/C(=C\c1cn(Cc2ccc(F)cc2)c2ccccc12)C(=O)NCc1ccco1	-3	9.1*	-6	5
CC(C)(C)OC(=O)NCCCCCNC(=O)c1[nH]cnc1C(=O)Nc1ccon1	6	-2	-3	-15
COc1ccc(N2C(=O)C(Cl)=C(Nc3ccc(OC)cc3OC)C2=O)cc1	0	13*	6	-3
CCOC(=O)Cc1csc(SCC(=O)NC2CCS(=O)(=O)C2)n1 (stereo not given)	-5	2	-2	3
COc1ccccc1N1CCN(C(=O)C2=CC=CN3CCS(=O)(=O)N=C23)CC1	-3	-2	-1	22
CC(C)N(Cc1ccccc1)C(=O)COC(=O)c1ccc(S(=O)(=O)N2CCOCC2)cc1	7	-1	4	15
COc1ccc(-c2nc3cc(C)ccn3c2NC(=O)c2ccccc2OC)cc1	14	0	-2	13
O=C(N/N=C/c1ccc2c(c1)OCO2)c1sc2cc(Cl)ccc2c1Cl	5	0	1	-3
CCCN1C(=O)CC(Sc2ncccc2C(=O)O)C1=O (stereo not given)	-29	-1	-1	-1
O=C1C=C(c2ccc(-c3ccccc3)c(F)c2)C[C@@H](c2ccc(F)cc2)C1	22	0	2	11
CCCS(=O)(=O)NC(=O)C1(C)CCCN(C(=O)c2cccc(C)c2C)C1 (stereo not given)	6	0	2	7
O=C1NC[C@@H](CCCCN2C[C@H](Cc3ccc(O)cc3)N(CCC3CCCCC3)C(=O)C2=O)N(CCC2CCCCC2)C1=O	2	.	0	.
Cc1ccc(C(=O)/C=C/Nc2ccc3c(c2)OCO3)cc1	26	12*	-1	5
C=C1CC(COc2cc(=O)oc3ccccc23)(c2ccccc2)OC1=O (stereo not given)	52*	-3	-2	-53
Cc1ccc(-c2nnc(-c3cccc4ccccc34)o2)cc1	28	0	5	4
Oc1cc2c(cc1O)C(c1ccccc1)CNCC2 (stereo not given)	-7	-1	14	-10
CCCCCCCCCCOC(=O)Cn1c(COc2ccc(Cl)cc2)[n+](C)c2ccccc21	12	17*	-3	22
Cc1ccc(S(=O)(=O)Nc2ccc3ccccc3c2)cc1	2	9.4*	3	2
